# Screening data: PubChem BioAssay, several laboratories
# Hep lipid drop = modulators of hepatic lipid droplet formation; AML12 mouse hepatocytes, oleate lipid droplets, BODIPY imaging; inhibition, % at 6.5 µM; hit rate 0.4% among 240,000;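 active means lipid droplet intensity inhibited by at least 50%, with more than 500 cells counted; inconclusive means wells with under 300 cells, treated as cytotoxic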
#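 Assay system: AML12 hepatocytes (mouse) / Also added: 100 µM oleic acid challenge / Times: overnight treatment with compound plus oleate / Detection: high-content imaging of BODIPY-stained droplets and DAPI nuclei / Evaluation: % inhibition of lipid droplet signal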
# NPR2 activator = GC-B (human) receptor activation; P20594; HEK293-GC-B cells, CNP EC30, cGMP TR-FRET; 0% at EC30 CNP, 100% saturating CNP; activation, % at 10 µM; hit rate 0.11% among 370,000;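 active means activation at 10 µM reaching about 35% in either raw or pattern-adjusted values, limit read from the data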
# aDG glyco act = alpha-DG glycosylation activation | Pro5-aDG cells, alpha-DG glycosylation AlphaScreen (IIH6); 0% Pro5, 100% B10-LARGE cell signal | hit rate 0.22% among 360,000 | AID 624168 | activation, % at 10 µM;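 active means activation of at least 8% versus controls, or a plate z-score of at least 8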;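 further: Pro5 are CHO cells carrying HIG-tagged alpha-DG that lacks glycosylation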
# NR3A LBD binder = NR3A (human) ligand-binding domain modulation. Tm shift relative to glycine control, % at 25 µM. hit rate 2.5% among 340,000. NR3A LBD differential scanning fluorimetry, Tm shift; 0% = protein alone, 100% = glycine-bound protein;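 active means melting temperature shift of at least 10% of the positive control shift, at one fixed dose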
# GC-A act = GC-A (human) enzyme activation | P16066 | HEK293 GC-A cells, cGMP TR-FRET, EC30 ANP; 0% at EC30 ANP, 100% saturating ANP | activation, % at 10 µM | hit rate 0.14% among 370,000 | AID 1671463; in the data active means activation above about 40%
# JMJD2C inh = human JMJD2C demethylase inhibition | Q9H3R0 | inhibition, % at 2.35 µM | GST-JMJD2C(1-420) H3K9me3 demethylation, DELFIA europium | hit rate 0.069% among 330,000;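 active means more than half of a compound's replicate wells show inhibition beyond 50%, single wells judged on their own value; inconclusive means some, but no more than half, of replicates pass 50% inhibition; inactive means no replicate passes 50% inhibition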;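 further: signal counts dimethyl H3K9 product captured on neutravidin plate; 0% = median of DMSO wells and 100% = 0.3 times that DMSO median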
# Lipid drop inh = hepatic lipid droplet formation inhibition, confirmed; AID 463183; inhibition, % at 5.2 µM; hit rate 65% among 870; shares compounds with Hep lipid drop; AML12 mouse hepatocytes, BODIPY lipid droplet imaging; droplets induced with 100 µM oleic acid;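 active means inhibition of lipid droplet metric at least 50%, with more than 300 cells in each of four replicates; inconclusive means wells under 300 cells, flagged as toxic or low count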;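 further: plate controls were DMSO with oleic acid for no effect and 5 µM Triacsin-C for full effect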
# AML12 cytotox = AML12 hepatocyte cytotoxicity (counter-screen); AML12 mouse hepatocytes, DAPI nuclear morphology cytotoxicity imaging; hits give high values; cells fed 100 µM oleate overnight; shares compounds with Hep lipid drop; z-score at 5 µM; hit rate 3% among 870; in the data active means z-score above about 6.3;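 further: compound exposure lasted overnight at 37 °C before fixation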
# AML12 tox conf = AML12 hepatocyte cytotoxicity, confirmed | shares compounds with Hep lipid drop | AML12 mouse hepatocyte viability, ATP luminescence; cells loaded with 100 µM oleic acid | cytotoxicity, % at 50 µM | 530 tested, under 10 active | AID 463219;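 active means cytotoxicity above 50% in each of four replicates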;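 further: compound exposure lasted overnight at 37 °C before the ATP read; 0% = DMSO-treated cells and 100% = wells with no cells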
# Starred values were filed as active, the others as inactive; ? = inconclusive; . = not tested or not shown. Most compounds without a hit are left out; they make up all but 3% or so of the library.
SMILES,Hep lipid drop,NPR2 activator,aDG glyco act,NR3A LBD binder,GC-A act,JMJD2C inh,Lipid drop inh,AML12 cytotox,AML12 tox conf
COc1ccc(C(=O)CCC(=O)NCCc2c[nH]c3ccccc23)cc1OC,123.8*,-2.3,-0.2,-0.4,0.2,2.9,98.7*,0.655,15.6
COc1cccc(NC(=O)c2ccco2)c1,4.3,0.7,-0.1,1.8,2.5,0.0,.,.,.
CCN(Cc1ccccc1)C(=O)C1CCN(C(=O)Nc2ccccc2)CC1,77.2*,1.9,-0.4,-0.8,2.2,-0.8,104.4*,-1.7,8.5
CCOc1ccc(CCNC(=O)CCc2nc(-c3ccc(OC)cc3)no2)cc1OCC,69.3*,1.6,0.3,3.5,-3.7,7.5,108.0*,-0.275,10.8
CCOc1ccc(CCNC(=O)CS(=O)Cc2nc(-c3ccc(OC)cc3)oc2C)cc1OCC (stereo unspecified),75.5*,-2.1,0.8,-1.5,4.0,3.6,81.0*,-0.467,11.1
Cc1cc(C(=O)NC2CCCc3c2cnn3-c2cccc(C)c2C)no1 (stereo unspecified),-2.5,0.4,1.0,-0.9,5.3,-14.2,.,.,.
COc1cccc(C(=O)NC2CCCc3c2cnn3-c2cc(C)cc(C)c2)c1 (stereo unspecified),73.8*,-1.4,0.2,-0.7,-5.1,19.8,107.8*,-0.268,9.9
Cc1cc(N(CCO)CCO)ccc1N=Nc1cc(F)ccc1F,114.8*,-2.7,-0.1,-14.3,22.3,-6.1,111.8*,0.882,20.0
COC(=O)c1cc2c(c3c4cc(C)ccc4n(S(=O)(=O)c4ccccc4)c13)C(=O)N(Cc1ccc(C(F)(F)F)cc1)C2,.,5.6,.,.,3.5,.,.,.,.
CCOc1ccc(NS(=O)(=O)c2ccc(C(=O)N3CCC3)cc2)cc1,71.0*,-5.7,0.2,2.2,1.0,-9.4,99.3*,-0.558,14.3
C=CCNc1ccc2c(c1)OC[C@H](CC(C)C)NS2(=O)=O,.,1.1,.,.,1.2,.,.,.,.
CCOc1cccc(C(=O)Nc2ccc(N3CCN(S(C)(=O)=O)CC3)cc2)c1,-0.6,1.5,0.1,-20.8,-0.5,10.0,.,.,.
O=C(Nc1nc(-c2ccc(-c3ccccc3)cc2)cs1)C1CCCO1 (stereo unspecified),60.7*,-1.3,0.2,-2.8,10.3,2.2,101.8*,0.32,9.3
COc1ccc(/C=C\C(=O)NCc2ccc3[nH]c(C)cc3c2)cc1OC,73.9*,-1.9,-0.2,-9.9,-0.6,2.3,95.9*,-0.403,16.2
c1ccc(Oc2cccc(CN3CCCCC3)c2)cc1,56.2*,-4.3,0.3,3.1,-1.3,2.0,-4.3,0.104,.
O=C(NC1CCCc2c1cnn2-c1cc(F)cc(F)c1)c1ccccn1 (stereo unspecified),63.8*,4.6,0.0,0.6,1.9,2.4,100.5*,0.745,12.1
Nc1c(C(=O)N/N=C/c2ccc(Cl)cc2)cnn1-c1ccccc1,-18.0,-2.3,-0.1,-5.4,3.3,-1.7,.,.,.
COc1cc2c3nnc(-c4ccc(F)cc4)c-3cn(Cc3cccc(C)c3)c2cc1OC,54.3*,0.3,-0.2,-17.6,7.5,1.4,40.1,4.4,.
O=C(CNC(=O)c1ccccn1)N=Nc1c(O)[nH]c2ccccc12,-4.1,-3.0,-0.1,1.0,-1.8,-4.3,.,.,.
COc1cc(C(=O)NCCC2=CCCCC2)ccc1OCc1c(C)noc1C,.,0.9,0.0,0.3,2.4,0.0,.,.,.
O=C(Nc1nc(-c2ccccc2)cs1)C1CCCCN1S(=O)(=O)c1ccc(Cl)cc1 (stereo unspecified),61.9*,-2.8,0.8,9.5,1.5,-3.1,91.0*,-0.0807,1.8
C=CCN=C1NC(CCc2ccccc2)C(C(=O)OC)=C(C)N1Cc1cccc(C(F)(F)F)c1 (stereo unspecified),.,-28.2,.,.,-26.2,.,.,.,.
O=C(NCc1cccs1)C1CCC(CNS(=O)(=O)c2cccs2)CC1 (stereo unspecified),52.2*,4.0,0.2,1.1,-0.9,1.8,47.5,-0.908,.
CC1CCCCN1Cc1c(O)ccc2c(=O)c(-c3ccccc3)coc12 (stereo unspecified),87.3*,1.1,-0.1,-0.2,-1.8,-7.0,-34.6,1.02,.
CC(=O)OCC(=O)[C@@]1(O)CC[C@H]2[C@@H]3CCC4=CC(=O)CC[C@]4(C)[C@H]3[C@@H](O)C[C@@]21C,50.4*,2.4,-0.4,0.6,2.3,8.1,23.7,0.654,.
SMILES,Hep lipid drop,NPR2 activator,aDG glyco act,NR3A LBD binder,GC-A act,JMJD2C inh,Lipid drop inh,AML12 cytotox,AML12 tox conf
O=C(O)CCCC(=O)Nc1ccc(Br)cc1,7.9,4.8,0.2,-0.1,-0.5,0.7,.,.,.
CC(Sc1nnc(-c2ccccc2)c(-c2ccccc2)n1)C(=O)N1CCc2ccccc21 (stereo unspecified),57.4*,6.3,0.0,-1.0,-2.0,5.7,81.8*,-0.338,7.8
COc1c(C)cc(Br)cc1C(=O)Nc1cccc(NC(=O)c2ccco2)c1,59.5*,-2.3,0.3,-3.9,-3.2,4.7,97.3*,0.257,0.9
O=C1c2ccccc2C(c2nnnn2-c2ccc3c(c2)OCCO3)N1CCc1ccccc1F (stereo unspecified),.,-0.1,0.4,.,-0.9,.,.,.,.
COc1cc(/C=N/NC(=O)c2cc(-c3cccs3)nc3ccccc23)ccc1O,-23.8,3.0,-0.1,4.1,-3.9,-2.6,.,.,.
COc1cc(/C=N/NC(=O)c2ccc(N)cc2)ccc1OC(=O)c1cccc(C)c1,10.6,2.1,0.0,8.6,0.0,-4.2,.,.,.
COc1ccc(N=C2C(=Nc3ccc(OC)cc3)N(c3ccc(OC)cc3)C(=S)N2C)cc1,57.6*,.,0.1,0.8,.,-2.4,108.9*,0.27,16.3
COC(=O)C1=C(C)N(C)C(=NCc2ccccc2C(F)(F)F)NC1c1ccc(Cl)cc1 (stereo unspecified),.,-18.4,.,.,-19.5,.,.,.,.
CCc1cc(=O)n2[nH]c(C)c(-c3ccc(OC)cc3)c2n1,-25.8,13.5,0.1,2.7,10.7,15.3,.,.,.
CCOc1cc(/C=N\Nc2nc(Nc3ccccc3)nc(N3CCOCC3)n2)ccc1OC(=O)c1ccco1,132.0*,10.3,-0.2,4.9,0.4,-4.7,108.8*,20.5*,.
CCOc1ccccc1NC(=O)C1CCN(C(=O)NCc2ccccc2)CC1,130.4*,0.9,0.0,1.1,-1.8,30.3,109.8*,-0.396,5.6
CCOc1cc(C(=O)Nc2ccc(N3CCN(S(C)(=O)=O)CC3)cc2)cc(OCC)c1OCC,61.4*,4.6,-0.1,-1.1,-0.9,1.8,93.0*,0.8,6.9
